Assay outcomes from PubChem.
CCR6 antag: CCR6 receptor antagonists, primary screen, cell-based, CHO-K1, luminescence, beta-arrestin, uHTS. C-C chemokine receptor type 6 (Homo sapiens), P51684. CHO-K1 CCR6 PathHunter beta-arrestin, CCL20-stimulated. inhibition, % at 20 µM. 0.49% of 340,000 active;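 active means compounds whose inhibition of the agonist-driven luminescence signal at 20 µM reaches about 50%, limit read from the data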;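 further: cells stimulated with CCL20 at 14 nM final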
EBI2 block: EBI2 receptor antagonists, beta-arrestin recruitment, primary screen, cell-based, luminescence, 7a,25-OHC stimulation, uHTS | G-protein coupled receptor 183 (Homo sapiens), P32249 | 7a,25-OHC stimulated | inhibition, % at 5 µM | 0.81% of 360,000 active | AID 651636, 2012; in the data active means inhibition above about 38%;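 further: enzyme fragment complementation signal reports receptor beta-arrestin coupling in cells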
APJ agonist: agonists of human apelin receptor APJ, primary screen, CHO-K1 cells, PathHunter beta-arrestin, luminescence. P35414. 0% DMSO wells, 100% apelin. activation, % at 20 µM. 0.11% of 330,000 active. AID 2520, 2010;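 active means activation more than six SD over the plate average, tested at 20 µM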
Target sequence (P35414 whole entry, looked up): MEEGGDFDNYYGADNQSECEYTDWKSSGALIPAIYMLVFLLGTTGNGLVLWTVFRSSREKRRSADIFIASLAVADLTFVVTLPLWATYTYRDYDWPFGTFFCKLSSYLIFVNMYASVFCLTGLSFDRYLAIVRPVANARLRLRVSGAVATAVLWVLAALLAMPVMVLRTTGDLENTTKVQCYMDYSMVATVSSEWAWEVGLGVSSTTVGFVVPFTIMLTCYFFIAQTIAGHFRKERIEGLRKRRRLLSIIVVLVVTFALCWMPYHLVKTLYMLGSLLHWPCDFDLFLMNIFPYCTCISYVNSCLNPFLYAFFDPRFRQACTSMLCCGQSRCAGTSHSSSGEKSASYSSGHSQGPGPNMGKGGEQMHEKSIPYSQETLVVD
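assay system = CHO-K1 APJ beta-arrestin complementation cell line | input = cell density 1000 per well | dosing = compound 20 µM once, DMSO 1% | timing = compound 90 min 25 °C, reagent 1 h | measured by = luminescence from split beta-galactosidase complementation, Galacton Star/Emerald II substrate | read-out basis = APJ agonist activity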
APJ antag: antagonists of human apelin receptor APJ, primary screen, CHO-K1 cells, beta-arrestin complementation, luminescence; P35414; inhibition, % at 20 µM; 0.32% of 330,000 active;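 active means inhibition above about 40% at 20 µM, limit read from the data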;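 further: cells challenged with 10 nM apelin-13 agonist together with compound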
CXCR6 block: CXCR6 receptor inhibitors, primary screen, cell-based, beta-arrestin, luminescence, CHO-K1 PathHunter, 1536-well. C-X-C chemokine receptor type 6 (Homo sapiens), O00574. inhibition, % at 20 µM. 0.36% of 360,000 active; in the data active means inhibition above about 34%, passing the limit was not always enough;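 further: antagonist mode with CXCL16 agonist at 10 nM final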
iPSC survival up: enhancers of single-cell hiPSC survival, primary screen, ATPlite luminescence; 100% = ROCK inhibitor wells, 0% = DMSO; survival enhancement, % at 20 µM; 0.044% of 360,000 active; in the data active means survival enhancement above about 18%;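 further: cells exposed to compounds for 16 hours before the ATP read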
EBI2 antag conf: EBI2 antagonist hit retest, beta-arrestin, confirmation, cell-based, single concentration, luminescence, 7a,25-OHC stimulation; inhibition, % at 5 µM; shares compounds with EBI2 block; 29% of 2,400 active; 7a,25-OHC antagonism;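 active means inhibition of at least 50%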
EBI2 agonist: EBI2 agonist activity of antagonist hits, confirmation, counter-screen for EBI2 antagonist project, cell-based, single concentration, agonist mode, luminescence; shares compounds with EBI2 block; EBI2-expressing cells, 60 min; 0% vehicle, 100% 7α,25-dihydroxycholesterol control; activation, % at 5 µM; 2,400 tested, under 10 active;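 active means activation of at least 50%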
bGal counter: E. coli beta-galactosidase enzyme inhibition, confirmation, counter-screen for EBI2 antagonist project, biochemical, luminescence, single concentration | shares compounds with EBI2 block | purified beta-galactosidase, luminescent Galacton Star, 15 min | inhibition, % at 5 µM | 1% of 2,400 active | AID 652176, 2013;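 active means replicate-average signal at least 3 plate SD below neutral wells, shown as high inhibition, flagging enzyme-inhibiting false positives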;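 further: higher means stronger loss of beta-gal luminescence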
Of the large screens only hits and unclear results are named; the others gave an inactive call (follow-up assays come after a bar, where shown). Rows were chosen to be rich in hits. Some 1.5% of all compounds tested hit in one or more screens of this group.

Cc1c(C(=O)Oc2cccc3ccccc23)cnn1-c1ccccc1	EBI2 block 31 | EBI2 antag conf inactive | EBI2 agonist inactive | bGal counter inactive
Cc1c(C(=O)N2CCC[C@H]2C(N)=O)oc2c(F)cccc12	none
Cc1ccc(C)c2[nH]c(=O)c(CCNC(=O)CCc3ccccc3)cc12	none
Cc1cccc(N2CCN(C(=O)NCc3ccc(F)cc3)CC2)c1C	EBI2 block 58 | EBI2 antag conf inactive | EBI2 agonist inactive | bGal counter inactive
Cc1ccc(C)c(OCCC(=O)N2CCN(S(=O)(=O)c3cc(F)ccc3F)CC2)c1	EBI2 block 46.0 | EBI2 antag conf inactive | EBI2 agonist inactive | bGal counter inactive
CCc1ccc2oc(C(=O)N3CCN(c4ccccc4OC)CC3)cc(=O)c2c1	EBI2 block 91 | EBI2 antag conf 84 | EBI2 agonist inactive | bGal counter inactive
COc1ccc(C(NC(=O)C2CCN(CCOc3ccc(Cl)cc3)CC2)c2cccs2)cc1 (stereo not drawn)	EBI2 block 46.1 (no result: CCR6 antag, APJ agonist, APJ antag) | EBI2 antag conf inactive | EBI2 agonist inactive | bGal counter inactive
CCn1c(N2CCN(C(=O)/C=C/c3ccccc3)CC2)nc2ccccc21	EBI2 block 86 | EBI2 antag conf 56 | EBI2 agonist inactive | bGal counter inactive
Cc1cc2oc(C(=O)N3CCN(CCc4ccccn4)CC3)c(C)c2cc1C	EBI2 block 50 | EBI2 antag conf inactive | EBI2 agonist inactive | bGal counter inactive
O=C(NC1CC1)C1CC(=O)N(c2cccc(Cl)c2)C1 (stereo not drawn)	none
CCC1CSC(Nc2ccc(C(=O)/C=C/c3ccc(Br)cc3)cc2)=N1 (stereo not drawn)	EBI2 block 60.8 | EBI2 antag conf 54.8 | EBI2 agonist inactive | bGal counter inactive
O=C1CCCC(=O)N1c1ccc(O)cc1	none
O=C(NC(c1ccc(F)cc1)c1ccc2ccccc2n1)C1CCN(CCOc2ccc(Cl)cc2Cl)CC1 (stereo not drawn)	EBI2 block 63.9 (no result: CCR6 antag, APJ agonist, APJ antag) | EBI2 antag conf inactive | EBI2 agonist inactive | bGal counter inactive
O=C(COc1ccc(Cl)cc1)N1CCN(S(=O)(=O)c2cc(F)ccc2F)CC1	EBI2 block 86.7 (no result: CCR6 antag, APJ agonist, APJ antag) | EBI2 antag conf 68.1 | EBI2 agonist inactive | bGal counter inactive
CN(C)c1ccc(-c2noc(C3CCN(C(=O)Nc4ccc(Cl)cc4)CC3)n2)cc1	EBI2 block 82 | EBI2 antag conf 57 | EBI2 agonist inactive | bGal counter inactive
COC(=O)c1cc(S(=O)(=O)N2CCN(Cc3ccccc3)CC2)cn1C	none
COc1ccc(CN2CCNC(=O)C2CC(=O)NCC2CCOCC2)cc1C (stereo not drawn)	none
O=[N+]([O-])c1ccc(S(=O)(=O)NCCS(=O)(=O)N2CCN(c3ccccc3)CC2)cc1	none
Cc1ccc(/C=C2\SC(N3CCCC3)=NC2=O)cc1	none (no result: CCR6 antag, EBI2 block, CXCR6 block, iPSC survival up)
Cc1ccc(C)c(N(CC(=O)Nc2cc(Cl)ccc2Oc2ccccc2)S(C)(=O)=O)c1	none
Cc1cc(Cl)ccc1OCCCC(=O)N1CCN(S(=O)(=O)c2ccccc2)CC1	EBI2 block 62.6 | EBI2 antag conf inactive | EBI2 agonist inactive | bGal counter inactive
Cc1cccc(C)c1-n1nnnc1C(C1CC1)N1CCN(C/C=C/c2ccccc2)CC1 (stereo not drawn)	EBI2 block 44 (no result: CCR6 antag, APJ agonist, APJ antag) | EBI2 antag conf inactive | EBI2 agonist inactive | bGal counter inactive
CCN1CCN(C(=O)/C=C/c2cccc(Cl)c2)CC1	EBI2 block 75 | EBI2 antag conf inactive | EBI2 agonist inactive | bGal counter inactive
O=S(=O)(c1ccc(SCc2ccccc2F)nc1)N1CCCC1	none
CCOC(=O)c1cnc(-n2nc(C)cc2C)nc1NCc1ccccc1	none
O=C(Nc1ccc2c(c1)OCO2)N1CCN(c2ccccc2)CC1	none
O=C(/C=C/c1ccc(Cl)cc1)N1CCN(Cc2ccccc2)CC1	EBI2 block 97 | EBI2 antag conf 89 | EBI2 agonist inactive | bGal counter inactive
COc1ccc(Nc2oc(COc3ccc(OC)cc3)nc2C#N)cc1	EBI2 block 52.0 | EBI2 antag conf inactive | EBI2 agonist inactive | bGal counter inactive
Cc1[nH]c(-c2ccc(F)cc2)cc1C(=O)N1CCN(c2ccc(Cl)cc2)CC1	EBI2 block 73 | EBI2 antag conf inactive | EBI2 agonist inactive | bGal counter inactive
CCc1ccc(C(O)c2ncc(-c3ccccc3C(F)(F)F)[nH]2)cc1 (stereo not drawn)	none (no result: CCR6 antag, APJ agonist, APJ antag)
O=C(c1cc(-c2ccccc2Cl)on1)N1CCCC1	none
CCN1CCN(C(=O)/C=C/c2ccc(C(C)C)cc2)CC1	EBI2 block 93 | EBI2 antag conf 87 | EBI2 agonist inactive | bGal counter inactive
Cc1ccc2c(c1)N(CC(=O)NCC(C)c1ccccc1)C(=O)c1cccnc1O2 (stereo not drawn)	none
CC(=O)Nc1cccc(C(=O)NNC(=O)c2ccccc2-n2cccc2)c1	none
CC(O)CNCc1ccc(Cl)cc1Cl (stereo not drawn)	none
Nc1ccn([C@@H]2O[C@H](CNCc3cccc4c3sc3ccccc34)[C@@H](O)[C@H]2O)c(=O)n1	none (no result: CCR6 antag, APJ agonist, APJ antag)
Cc1ccc(/C=C/c2nnc(-c3cccc(C)c3)o2)cc1	none
COc1ccc(-n2ncc(C(=O)N3CCN(c4ccc(F)cc4)CC3)c2C)cc1	none
CCc1ccc(CN(Cc2cccnc2)C(=O)/C=C/c2ccc(OC)cc2)cc1	EBI2 block 61.9 | EBI2 antag conf inactive | EBI2 agonist inactive | bGal counter inactive
CC(=O)Nc1ccc(-c2ccnc3c2CC(C(=O)Nc2cccc(OC(F)(F)F)c2)O3)cc1 (stereo not drawn)	none (no result: CCR6 antag, APJ agonist, APJ antag)
CCOc1ccc(NC(=S)Nc2ccccc2C2CC2)cc1	EBI2 block 60 | EBI2 antag conf inactive | EBI2 agonist inactive | bGal counter inactive
Cc1ccccc1Nc1nnc(SCC2CCCCO2)s1 (stereo not drawn)	none
